Assay [1] deals with Human immunodeficiency virus 1. Put plainly: Antiviral activity in long term culture of HIV1 KK infected PBMCs after 67 passages assessed as p24 antigen levels at escalating concentrations. The settings on record: Human immunodeficiency virus 1, KK. It is filed as functional, organism-based. Summed up: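 PHA-stimulated PBMCs (5 × 10^6) were infected with R5 clinical isolate KK (100 ng p24) and held compound-free for 2 days at 37°C, then washed. Culture started at 0.2 nM drug and was passaged weekly with fresh same-donor PBMCs. Drug was escalated when treated-culture supernatant p24 (ELISA) exceeded 50% of a parallel untreated control at two consecutive passages.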

The subject of assay [2] is Human immunodeficiency virus 1. Briefly: Ratio of IC50 for HIV1 KK infected PBMC to IC50 for compound treated HIV1 KK infected PBMC after 67 passages. It is filed as functional. The method in brief: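 PHA-stimulated PBMCs infected with the passage-67 escape virus (1,400 CCID50, 4 h) were washed and exposed to 0.1–10,000 nM compound, split 1:2 on day 4, and read for day-7 supernatant p24 by ELISA. Triplicate wells in two donor experiments. Fold change = […].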

The subject of assay [3] is Human immunodeficiency virus 1. Put plainly: Inhibition of HIV1 KK infected PBMC. It is filed as functional, organism-based. The settings on record: Human immunodeficiency virus 1, KK.
For assay [4], the system named is Human immunodeficiency virus 1. Briefly: Antiviral activity in long term culture of HIV1 KK infected PBMCs after 8 passages assessed as p24 antigen levels. It is filed as functional, organism-based. As to conditions: Human immunodeficiency virus 1, KK. The method in brief:
(§1)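 Viruses were isolated at the stated passage from the drug-escalation culture and from the parallel untreated culture, then propagated once in PBMCs. PHA-stimulated PBMCs were infected with 1,400 CCID50 for 4 h, washed, and seeded with 0.1–10,000 nM compound. Cells were split 1:2 on day 4, and supernatant p24 was read by ELISA on day 7. Triplicate wells, two experiments with different donors; IC50 from a logistic least-squares fit.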

In assay [5] the test system is Human immunodeficiency virus 1. Briefly: Antiviral activity in long term culture of HIV1 KK infected PBMCs after 43 passages assessed as p24 antigen levels. The settings on record: Human immunodeficiency virus 1, KK. It is filed as functional, organism-based. The method in brief:
as §1

Assay [6] deals with Human immunodeficiency virus 1. Put plainly: Antiviral activity in long term culture of HIV1 KK infected PBMCs after 56 passages assessed as p24 antigen levels. As to conditions: Human immunodeficiency virus 1, KK. It is filed as functional, organism-based. Summed up: as §1
For assay [7], the system named is Human immunodeficiency virus 1. Put plainly: Inhibition of R5 HIV1 replication at 5 uM. It is filed as functional, organism-based.

Calls of active or inactive are those of the source. The calls are words filed in the database; no cut-off is given here.

In general, IC50 refers to the concentration needed to halve the response being measured. As for `CC(=O)N1CCC(C(=O)N(CCCN2CCC(Cc3ccc(C(N)=O)cc3)CC2)c2ccc(C)c(Cl)c2)CC1`, in assay [1], the 50% inhibitory concentration (IC50) was 1.3 nM. Further, the “Ratio IC50” value in assay [2] is recorded as 1.6.

In the case of `Cc1ccc(-c2ccc3c(c2)C=C(C(=O)Nc2ccc(C[N+](C)(C)C4CCOCC4)cc2)CCC3)cc1.[Cl-]`, the IC50 in assay [1] was 77 nM. Moreover, in assay [2], the “Ratio IC50” value amounted to 37.

As to `CCCCOCCOc1ccc(-c2ccc3c(c2)/C=C(/C(=O)Nc2ccc([S@@+]([O-])Cc4cncn4CCC)cc2)CCCN3CC(C)C)cc1.CS(=O)(=O)O` [CENICRIVIROC MESYLATE], the IC50 in assay [3] is 0.14 nM; in assay [1], greater than 10000 nM; in assay [4], 0.24 nM; in assay [5], 0.2 nM; in assay [6], 67 nM. The “Ratio IC50” value in assay [2] is greater than 230000. For the same molecule, the result in assay [7] was Active.

(Values after ChEMBL document CHEMBL1142191, “Isolation and characterization of human immunodeficiency virus type 1 resistant to the small-molecule CCR5 antagonist TAK-652” (Antimicrob Agents Chemother, 2007).)
